Screening results as filed in PubChem BioAssay.
The list is not random: actives were taken first. Their share in the collection is about 1.9%.
CHRM4 PAM: potentiates acetylcholine response at human M4 receptor | P08173 | CHO-K1 hM4/Gqi5, Fluo-8 calcium fluorescence, ACh EC20; 0% = ACh EC20, 100% = maximal ACh | activation, % at 3 µM | actives 0.4% (n = 360,000);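 active = activation above its plate's cutoff, the mean activation of sample wells plus 3 SD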
Target sequence (P08173 whole entry, looked up): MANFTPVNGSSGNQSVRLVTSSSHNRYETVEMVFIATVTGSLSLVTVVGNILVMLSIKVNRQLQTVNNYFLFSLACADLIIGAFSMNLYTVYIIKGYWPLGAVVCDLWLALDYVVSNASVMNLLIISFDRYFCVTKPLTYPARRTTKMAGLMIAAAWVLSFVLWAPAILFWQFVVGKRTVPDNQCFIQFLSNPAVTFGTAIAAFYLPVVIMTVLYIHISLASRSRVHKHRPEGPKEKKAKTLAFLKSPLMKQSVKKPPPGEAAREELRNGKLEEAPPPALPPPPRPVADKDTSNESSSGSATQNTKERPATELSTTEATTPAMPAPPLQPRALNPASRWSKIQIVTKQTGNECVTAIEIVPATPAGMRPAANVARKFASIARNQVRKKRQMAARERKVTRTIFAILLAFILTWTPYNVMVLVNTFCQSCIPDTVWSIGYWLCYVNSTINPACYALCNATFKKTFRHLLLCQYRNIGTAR
M4 antag: CHRM4 antagonism in calcium assay; P08173; actives 0.73% (n = 360,000); inhibition, % at 3 µM; CHO-hM4 cells, ACh EC80, Fluo-8 calcium fluorescence;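 active = inhibition above its plate's cutoff, the mean inhibition of sample wells plus 3 SD, cut at about 27% in these data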;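 also: 0% = acetylcholine EC80 with DMSO and 100% = DMSO without agonist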
CHRM5 PAM: positive allosteric modulators of human muscarinic M5 receptor; AID 624038; actives 0.3% (n = 360,000); P08912; activation, % at 3 µM; CHO-K1 hM5, Fluo-8 calcium, ACh EC20 PAM; 0% = ACh EC20, 100% = ACh EC100;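 active = activation above the run cutoff, the mean activation of all test compounds plus 3 SD, cut at about 18% in these data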
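Assay system: CHO-K1 hM5 cells. Also added: acetylcholine at EC20 concentration, added after compound. Dosing: 3 µM, single dose. Times: compound preincubation 140 s before EC20 acetylcholine addition. Signal: Fluo-8 calcium fluorescence. Measure: % activation relative to EC20 and EC100 ACh responses. Repeats: singlicate, one well per test compound.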
CHRM5 antagonist: CHRM5 antagonism in calcium assay | actives 0.59% (n = 360,000) | inhibition, % at 3 µM | AID 624040 | CHO-hM5 cells, Fluo-8 calcium fluorescence, ACh EC80 | P08912;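 active = inhibition above a per-plate cutoff, the mean of that plate's test compounds plus 3 SD, cut at about 27% in these data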;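 also: 0% = acetylcholine EC80 with DMSO and 100% = DMSO without agonist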
M5 ag: CHRM5 agonism in calcium assay; actives 0.19% (n = 360,000); AID 624037; P08912; CHO-K1 hM5 cells, Fluo-8 calcium fluorescence; 0% DMSO wells, 100% maximal acetylcholine response; activation, % at 3 µM;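 active = activation above the run's mean over test compounds plus 3 SD, cut at about 23% in these data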;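 also: signal is peak over basal fluorescence ratio across the kinetic read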
M4 ag: CHRM4 agonism in calcium assay | P08173 | CHO-K1 hM4/Gqi5, Fluo-8 calcium fluorescence; vehicle 0%, full acetylcholine response 100% | activation, % at 3 µM | actives 0.14% (n = 360,000) | AID 624127;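 active = activation above the run mean over all test wells plus 3 SD, cut at about 32% in these data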;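 also: peak over basal fluorescence ratio per well then scaled between controls; 0% = DMSO wells and 100% = acetylcholine at EC100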
The depositor's hits bear a star; + = active, no number; ! = repeats disagree.

SMILES	CHRM4 PAM	M4 antag	CHRM5 PAM	CHRM5 antagonist	M5 ag	M4 ag
COc1ccccc1Oc1ccc2c(c1)C(=O)N(c1cccc3ncccc13)C2=O	-12	21	-20	39*	10	12
N#CCC(=O)N1CCN(C(c2ccccc2)c2ccccc2)CC1	-8	5	-7	12	-16	-1
Nc1ccccc1-c1ccc([N+](=O)[O-])cc1	2	-4	5	9	-2	0
CCSC1OC(C(COC(C)=O)OC(C)=O)C(OC(C)=O)C1NC(C)=S (stereo not drawn)	-1	1	4	8	1	1
NC(=O)C1CCN(CC(=O)NC(=O)NC2CCCC2)CC1	20*	-6	-1	9	-1	2
CCCCN(CCCC)c1cn[nH]c(=O)c1Cl	-13	43*	-26	11	-13	-1
O=C(c1ccc(Cl)s1)N1CCN(C23CC4CC(CC(C4)C2)C3)CC1	-12	5	3	-23	-9	0
Cc1nc(N2CCN(c3ccccc3O)CC2)c2c(-c3ccccc3)csc2n1	-11	16	-9	17	-1	10
COc1ccc(N2CCN(C(=O)CSc3nnc4n3C(C)(C)Cc3ccccc3-4)CC2)cc1	4	4	-2	2	-1	0
OC(C#CCCN1CCCCC1)(c1ccccc1)c1ccccc1	-17	95*	-32	100*	-20	1
CCOC(=O)CP(=O)(c1ccccc1)c1ccccc1	4	4	-3	0	3	0
COc1ccc(-n2nnnc2C(c2cc3ccccc3o2)N2CCN(C/C=C/c3ccccc3)CC2)cc1 (stereo not drawn)	-12	7	-22	36*	-6	1
CC(C)(C)n1nnnc1C(c1ccccc1)N1CCN(C/C=C/c2ccccc2)CC1 (stereo not drawn)	-15	28*	-22	68*	-7	1
CCn1c(N)c(C(=O)NCCOC)sc1=S	17	-8	-1	-4	-1	2
CN(C)c1ccc(/C=C/c2ccc3ccccc3n2)cc1	-1	4	-4	18	4	6
CN(C(=O)c1cccc(NC(=O)Cc2ccc(NC(=O)C3CCCN(C(=O)c4ccccc4)C3)cc2)c1)C1CCCC1 (stereo not drawn)	4	-3	3	-1	-2	0
COc1ccccc1-c1noc(CCC(=O)Nc2cccnc2)n1	-4	-1	-2	6	3	3
C=CCN(CC=C)S(=O)(=O)c1ccc(C(=O)Nc2nnc(CSC)o2)cc1	-1	9	-4	5	6	0
O=C1C=CC2C3C(=O)N(c4ccccc4)C(=O)C3C1N2Cc1ccccc1 (stereo not drawn)	-5	31*	0	14	3	5
CC[C@]12c3[nH]c4cc(-c5ccco5)ccc4c3CCN1C(=O)[C@@H](CC(=O)NCc1cccc(C(F)(F)F)c1)C[C@@H]2C(=O)N1CCN(C(=O)c2ccco2)CC1	3	-16	-1	4	0	2
CCCN1CCN(C(=O)c2cc3c(s2)-c2ccccc2OC3)CC1	2	-2	0	-1	-1	3
O=C1NC[C@H](CCCCN2CCN(CCc3ccccc3)C(=O)C2=O)N(CCc2ccccc2)C1=O	-2	6	-7	8	-1	1
O=C(O)c1ccccc1COc1ccccc1Cl	0	-1	1	5	0	0
O=C(Nc1ccc(Cl)cc1)c1ccc(CN2CCc3ccccc3C2)cc1	-8	12	-2	4	-8	3
Fc1ccccc1CN1CCCCCCC1	1	-2	2	-6	-4	0
SMILES	CHRM4 PAM	M4 antag	CHRM5 PAM	CHRM5 antagonist	M5 ag	M4 ag
CCN1CCN(C(C)CCc2ccccc2)CC1 (stereo not drawn)	-3	-4	-1	19	-15	0
CS(=O)(=O)Nc1cccc(-c2cn3c(n2)SCC3)c1	7	-8	-5	31*	-7	0
CCOc1cccc(-c2c(C(=O)N/N=C/c3cccnc3)nnn2-c2nonc2N)c1	7	-2	3	-6	3	5
N#CC(C#N)=C1C=C2C=C(N3CCCCCC3)CCC2CC1 (stereo not drawn)	-23	96*	-21	103*	+	746*
CCN(CC)C(=O)c1oc2ccc(S(=O)(=O)N3CC(C)CC(C)C3)cc2c1C (stereo not drawn)	-6	4	-12	30*	-2	11
Cc1n(Cc2ccccc2)c2cc([N+](=O)[O-])ccc2[n+]1Cc1ccccc1	0	2	2	9	-2	0
Cc1ccc2cc(CN(CCN(C)C)C(=S)Nc3ccccc3)c(=O)[nH]c2c1C	6	-11	-24	37*	43*	2
Nc1ccn(C2CSC(CO)O2)c(=O)n1 (stereo not drawn)	11	-4	-4	0	-1	1
COc1ccccc1CNc1ncnc2sccc12	-5	1	-13	27*	5	13
O=C(CSc1nc2ccccc2c(=O)n1Cc1ccco1)N1CCCCCC1	13	5	-4	5	0	0
O=C(Nc1ccccc1C(=O)O)c1cc(S(=O)(=O)N2CCOCC2)c(Br)s1	16*	-8	18*	-13	1	-1
COc1ccc(C)cc1S(=O)(=O)NCC(c1ccco1)N1CCc2ccccc2C1 (stereo not drawn)	-3	-3	-5	7	-1	1
CN(C)CCOC(c1ccccc1)c1ccccc1	-18	32*!	-18	35*	-2	1
O=C(CCCCCn1c(=S)[nH]c2ccc(Br)cc2c1=O)NCC1CCCO1 (stereo not drawn)	3	3	-4	3	2	1
O=C(c1ccc(OC2CCN(Cc3ccccc3C(F)(F)F)CC2)cc1)N1CCCCC1	-10	-1	-7	29*	-5	2
CC1CCCC(C)N1C(=O)CN1C(=O)C(C)(C)Oc2ccc(C(=O)NC3CCCCC3)cc21 (stereo not drawn)	-6	2	0	3	0	6
CCCCOC(=O)CCc1c(C)[nH]c(=O)c(C#N)c1C	26*	-2	8	-3	-1	1
CN(C)CCOC(c1ccccc1)c1ccccc1 (tested in a mixture with another compound)	-17	37*	-18	53*	-1	1
CCN(CC)CCCN=C1N[C@@H](c2cccc(C(F)(F)F)c2)C(C(=O)OC)=C(C)N1CC	9	4	-6	9	-2	2
